Laboratory results as given in ChEMBL document CHEMBL1124127, “Central dopaminergic and 5-hydroxytryptaminergic effects of C3-methylated derivatives of 8-hydroxy-2-(di-n-propylamino)tetralin” (J Med Chem, 1988).

Key:
[1] = molecular target: T1, 5-hydroxytryptamine receptor 1A (Rattus norvegicus, UniProt P19327); assay: Inhibitory activity tested in vitro at 5-hydroxytryptamine 1A receptor binding site in rat
T1 sequence (P19327 whole entry): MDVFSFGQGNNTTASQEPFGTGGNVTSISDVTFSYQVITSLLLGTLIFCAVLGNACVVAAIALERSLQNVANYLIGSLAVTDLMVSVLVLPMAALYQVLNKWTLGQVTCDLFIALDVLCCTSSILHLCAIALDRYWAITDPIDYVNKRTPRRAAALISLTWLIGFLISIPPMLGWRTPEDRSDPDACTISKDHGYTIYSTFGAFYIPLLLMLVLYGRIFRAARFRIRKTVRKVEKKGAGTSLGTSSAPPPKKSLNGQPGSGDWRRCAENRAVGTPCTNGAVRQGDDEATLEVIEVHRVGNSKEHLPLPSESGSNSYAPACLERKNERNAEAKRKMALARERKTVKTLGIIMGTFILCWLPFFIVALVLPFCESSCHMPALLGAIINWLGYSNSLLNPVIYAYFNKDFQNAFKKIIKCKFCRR
How it was run: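 Competition binding used rat brain membranes washed in 50 mM Tris-HCl pH 7.4, preincubated 10 min at 37 °C to remove 5-HT, and used at 10 mg wet tissue/mL. Assay: 1 nM [3H]-8-OH-DPAT, 3 mM CaCl2, 100 µM pargyline, 15 min at 37 °C, then filtration on PEI-treated filters. Nonspecific binding was set with 10 µM 5-HT. IC50 came from four-parameter logistic regression, mean ± SEM of N experiments.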

[2] = test system: Rattus norvegicus; assay: Effect on in vivo accumulation of dopamine(DA) was measured in rat limbic system at 59(Micromol/kg) dose; assay type: functional
How it was run: (§1)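 Non-reserpinized rats got the test drug sc in the neck (5 mL/kg) 60 min before death, and NSD 1015 (573 µmol/kg ip) 30 min before death. After decapitation, the limbic system was dissected on ice, frozen and homogenized in 0.1 M perchloric acid with α-methyl-DOPA internal standard. DA was measured by ion-pair reversed-phase HPLC with electrochemical detection. Data are mean ± SEM (controls n=17-19, treated 3-7), analysed by ANOVA/Dunnett.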

[3] = test system: Rattus norvegicus; assay: Effect on in vivo accumulation of DOPA was measured in rat limbic system at 59(Micromol/kg) dose; assay type: functional
How it was run: (§2)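 Rats not pretreated with reserpine received test drug (hydrochloride or hydrobromide salt) sc in the neck region 60 min before death. NSD 1015 decarboxylase inhibitor (100 mg/kg, i.e., 573 μmol/kg, ip) was given 30 min before decapitation. Brain was dissected on ice. Tissue was homogenized in 0.1 M perchloric acid with α-methyl-DOPA internal standard. Analytes were quantified by ion-pair reversed-phase HPLC-electrochemical detection. Values are means ± SEM, n = 3-7 per treated group.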

[4] = test system: Rattus norvegicus; assay: Effect on in vivo accumulation of […] was measured in rat corpus striatum at 59(Micromol/kg) dose; assay type: functional; how it was run: as §2
[5] = test system: Rattus norvegicus; assay: Effect on in vivo accumulation of DOPA was measured in rat corpus striatum at 59(Micromol/kg) dose; assay type: functional; how it was run: as §2
[6] = test system: Rattus norvegicus; assay: Effect on in vivo accumulation of 5-HTP was measured in rat limbic system at 59(Micromol/kg) dose; assay type: functional; how it was run: as §2
[7] = test system: Rattus norvegicus; assay: Effect on in vivo accumulation of 5-HTP was measured in rat corpus striatum at 59(umol/kg) dose; assay type: functional; how it was run: as §2
[8] = test system: Rattus norvegicus; assay: Effect on in vivo accumulation of 5-HTP was measured in rat corpus striatum at 5.9(umol/kg) dose; assay type: functional; how it was run: as §2
[9] = test system: Rattus norvegicus; assay: Effect on in vivo accumulation of 5-HTP was measured in rat limbic system at 5.9 (umol/kg) dose; assay type: functional; how it was run: as §2
[10] = test system: Rattus norvegicus; assay: Effect on in vivo accumulation of DOPA was measured in rat limbic system at 5.9 (umol/kg) dose; assay type: functional; how it was run: as §2
[11] = test system: Rattus norvegicus; assay: Effect on in vivo accumulation of dopamine(DA) was measured in rat limbic system at 5.9 (umol/kg) dose; assay type: functional; how it was run: as §1
[12] = test system: Rattus norvegicus; assay: Effect on in vivo accumulation of DOPA was measured in rat corpus striatum at 5.9 (umol/kg) dose; assay type: functional; how it was run: as §2
[13] = test system: Rattus norvegicus; assay: Effect on in vivo accumulation of […] was measured in rat corpus striatum at 5.9 (umol/kg) dose; assay type: functional; how it was run: as §2
[14] = test system: Rattus norvegicus; assay: Effect on in vivo accumulation of dopamine(DA) was measured in rat limbic system at 50(Micromol/kg) dose; assay type: functional; how it was run: as §1
[15] = test system: Rattus norvegicus; assay: Effect on in vivo accumulation of 5-HTP was measured in rat limbic system at 50(Micromol/kg) dose; assay type: functional; how it was run: as §2
[16] = test system: Rattus norvegicus; assay: Effect on in vivo accumulation of DOPA was measured in rat limbic system at 50(Micromol/kg) dose; assay type: functional; how it was run: as §2
[17] = test system: Rattus norvegicus; assay: Effect on in vivo accumulation of […] was measured in rat corpus striatum at 50(Micromol/kg) dose; assay type: functional; how it was run: as §2
[18] = test system: Rattus norvegicus; assay: Effect on in vivo accumulation of DOPA was measured in rat corpus striatum at 50(Micromol/kg) dose; assay type: functional; how it was run: as §2
[19] = test system: Rattus norvegicus; assay: Effect on in vivo accumulation of 5-HTP was measured in rat corpus striatum at 50(umol/kg) dose; assay type: functional; how it was run: as §2
[20] = test system: Rattus norvegicus; assay: Effect on in vivo accumulation of 5-HTP was measured in rat corpus striatum at 43(umol/kg) dose; assay type: functional; how it was run: as §2
[21] = test system: Rattus norvegicus; assay: Effect on in vivo accumulation of […] was measured in rat corpus striatum at 43(Micromol/kg) dose; assay type: functional; how it was run: as §2
[22] = test system: Rattus norvegicus; assay: Effect on in vivo accumulation of dopamine(DA) was measured in rat limbic system at 43(Micromol/kg) dose; assay type: functional; how it was run: as §1
[23] = test system: Rattus norvegicus; assay: Effect on in vivo accumulation of DOPA was measured in rat limbic system at 43(Micromol/kg) dose; assay type: functional; how it was run: as §2
[24] = test system: Rattus norvegicus; assay: Effect on in vivo accumulation of DOPA was measured in rat corpus striatum at 43(Micromol/kg) dose; assay type: functional; how it was run: as §2
[25] = test system: Rattus norvegicus; assay: Effect on in vivo accumulation of 5-HTP was measured in rat limbic system at 43(Micromol/kg) dose; assay type: functional; how it was run: as §2

Question: With `CCCN(CCC)[C@H]1Cc2c(O)cccc2C[C@H]1C` (stereo in doubt; (+)) as the molecule, how does the IC50 [1] read?
Answer: 2420 nM

Question: For `CCCN(CCC)[C@H]1Cc2c(O)cccc2C[C@@H]1C` (stereo in doubt; (+)), which IC50 [1] is on record?
Answer: 60.5 nM

Question: What does the source list for `CCCN[C@H]1Cc2c(O)cccc2C[C@@H]1C` (stereo in doubt; (+)-9)?
Answer: Activity [2]: 1030 ng/g; Activity [3]: 426 ng/g; Activity [4]: 4249 ng/g; Activity [5]: 957 ng/g; Activity [6]: 125 ng/g; Activity [7]: <67.4 ng/g

Question: For `CCCN[C@H]1Cc2c(O)cccc2C[C@H]1C` (stereo in doubt; (+)-13), which Activity [8] is on record?
Answer: 104 ng/g

Question: And the Activity [9]?
Answer: 131 ng/g

Question: What about the Activity [2] of the same molecule?
Answer: 1186 ng/g

Question: What about the Activity [3] of the same molecule?
Answer: <271 ng/g

Question: And the Activity [10]?
Answer: 365 ng/g

Question: What about the Activity [4] of the same molecule?
Answer: 5133 ng/g

Question: And the Activity [5]?
Answer: <525 ng/g

Question: What about the Activity [11] of the same molecule?
Answer: 1292 ng/g

Question: And the Activity [12]?
Answer: 1013 ng/g

Question: And the Activity [6]?
Answer: 140 ng/g

Question: And the Activity [13]?
Answer: 5924 ng/g

Question: And the Activity [7]?
Answer: 101 ng/g

Question: For `CCCN(CCC)[C@H]1Cc2c(O)cccc2C[C@H]1C` (stereo in doubt; (+)-15), which Activity [14] is on record?
Answer: <609 ng/g

Question: And the Activity [15]?
Answer: 197 ng/g

Question: And the Activity [16]?
Answer: <507 ng/g

Question: And the Activity [17]?
Answer: <2758 ng/g

Question: What about the Activity [18] of the same molecule?
Answer: 1157 ng/g

Question: And the Activity [19]?
Answer: 115 ng/g

Question: What about the IC50 [1] of the same molecule?
Answer: 2420 nM

Question: `CCCN(CCC)[C@H]1Cc2c(O)cccc2C[C@H]1C` (stereo in doubt; (-)) was tested. Which IC50 [1] did it give?
Answer: 486 nM

Question: How did the IC50 [1] turn out when `CCCN(CCC)[C@H]1Cc2c(O)cccc2C[C@@H]1C` (stereo in doubt; (-)) was run?
Answer: 1680 nM

Question: Which Activity [2] does the source give for `CCCN[C@H]1Cc2c(O)cccc2C[C@@H]1C` (stereo in doubt; (-)-9) here?
Answer: 975 ng/g

Question: What about the Activity [3] of the same molecule?
Answer: <340 ng/g

Question: And the Activity [4]?
Answer: 5588 ng/g

Question: And the Activity [5]?
Answer: 978 ng/g

Question: What about the Activity [6] of the same molecule?
Answer: 169 ng/g

Question: And the Activity [7]?
Answer: 105 ng/g

Question: Which Activity [20] does the source give for `CCCN(CCC)[C@H]1Cc2c(O)cccc2C[C@@H]1C` (stereo in doubt; (-)-11) here?
Answer: 117 ng/g

Question: What about the Activity [21] of the same molecule?
Answer: <4181 ng/g

Question: What about the Activity [22] of the same molecule?
Answer: <800 ng/g

Question: And the IC50 [1]?
Answer: 1680 nM

Question: And the Activity [23]?
Answer: 381 ng/g

Question: And the Activity [24]?
Answer: 1039 ng/g

Question: And the Activity [25]?
Answer: 136 ng/g

Question: Which results are given for `CCCN[C@H]1Cc2c(O)cccc2C[C@H]1C` (stereo in doubt; (-)-13)?
Answer: Activity [2]: 1148 ng/g; Activity [3]: 365 ng/g; Activity [4]: 5365 ng/g; Activity [5]: 932 ng/g; Activity [6]: 151 ng/g; Activity [7]: 103 ng/g
